# Test results taken from PubChem BioAssay AID588627 (Johns Hopkins Ion Channel Center, 2011).
# In all, about 310,000 compounds went through this assay and about 1,400 (0.45%) were called active.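 The calls were made as follows: active = calcium response B-score plate-corrected fluorescence ratio at least 3 library SD, with starting fluorescence B-score inside 5 SD; inactive = the rest.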 The full list was thinned out, with actives kept by preference.
# Biological target: Mas-related G-protein coupled receptor member X1 (Homo sapiens) (UniProt Q96LB2)
# Sequence (Q96LB2 whole entry, looked up): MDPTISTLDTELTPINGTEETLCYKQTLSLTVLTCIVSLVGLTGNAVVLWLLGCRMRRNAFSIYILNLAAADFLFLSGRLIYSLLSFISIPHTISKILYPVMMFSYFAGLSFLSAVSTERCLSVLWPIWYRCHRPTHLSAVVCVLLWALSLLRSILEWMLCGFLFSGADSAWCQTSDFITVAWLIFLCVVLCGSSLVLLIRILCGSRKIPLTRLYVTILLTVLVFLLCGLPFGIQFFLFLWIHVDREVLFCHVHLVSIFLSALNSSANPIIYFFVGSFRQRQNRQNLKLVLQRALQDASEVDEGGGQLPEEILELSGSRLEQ
# Assay: agonists of human MrgX1 receptor, primary screen, HEK293 cells, Fluo-4 calcium flux (AID 588627);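 as to B-score: B-score of the peak-minus-trough calcium fluorescence change over baseline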
# Conditions: Fluo-4 calcium fluorescence, agonist mode, at 10 µM; active compounds read high
# In short: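 Test system: HEK293 cells stably expressing human MrgX1 receptor; amount: 15,000 cells per well; doses: compound delivered in addition one of three; times: overnight plating before 1 h dye loading; detection: Fluo-4 NW calcium-flux fluorescence, kinetic read; read-out basis: B-scored fluorescence response ratio; controls: positive and negative controls per plate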
row,Compound,B-score
1,Cc1cc2oc3ccc(NCCC4CCCN4C)cc3c(=O)c2cc1C (stereo unspecified),27.5 (active)
2,CCCCn1c(N)c(N(CC(C)C)C(=O)CSc2ccc([N+](=O)[O-])cc2)c(=O)[nH]c1=O,inactive
3,CCOC(=O)c1nnn(CC(=O)Nc2cccc(F)c2)c1C(=O)OCC,inactive
4,O=C(N/N=C/c1cc(Br)c(O)c([N+](=O)[O-])c1)C(O)(c1ccccc1)c1ccccc1,inactive
5,CCNc1nc(NC(C)C)nc(OCCOC(=O)c2ccccc2)n1,inactive
6,O=C(/C=C/c1ccc(Cl)c([N+](=O)[O-])c1)c1ccc(O)cc1,inactive
7,COc1ccc(CCNc2ncnc3c2nnn3Cc2ccccc2)cc1,inactive
8,CCn1c(SCc2ccccc2)nc2c(c1=O)SCC2,inactive
9,CCCCC(=O)NNC(=S)NC(=O)C(c1ccccc1)c1ccccc1,145 (active)
10,Cc1ccc2nc(/C(C#N)=C\c3ccc(OC(=O)c4cccs4)cc3)[nH]c2c1,inactive
11,Cc1ccc(S(=O)(=O)NC2CCCCCC2)cc1C(N)=O,inactive
12,C#CCOCCOCCOCCNc1nc(N2CCN(C(=O)CCCCCCCCCCNC(=O)[C@H]([C@@H](C)CC)n3cc(CCCCN=C(N)N)nn3)CC2)nc(N2CCN(C(=O)CCCCCCCCCCNC(=O)[C@H](CO)n3cc(CCCSC)nn3)CC2)n1,inactive
13,CCN(Cc1nc2ccccc2c(=O)[nH]1)Cc1cc(=O)oc2cc(C)c(C)cc12,34.9 (active)
14,Cc1ccc(NS(=O)(=O)c2cc3c(cc2C)NC(=O)CO3)cc1,inactive
15,Cc1ccc(OCC(=O)NC(C)c2ccccc2)cc1C (stereo unspecified),inactive
16,COC(=O)c1ccc(C2C3=C(Nc4nnnn42)c2ccccc2OC3)cc1 (stereo unspecified),27.7 (active)

row,Compound,B-score
1,CN(C)Cc1c(C#N)c2ccccc2n1C,inactive
2,CN(C)Cc1ccc(F)cc1Sc1cc(Cl)ccc1Cl,inactive
3,CCOc1ccc(/C=C/C(=O)N(CC)CC(=O)NCc2cccs2)cc1OC,inactive
4,Cc1nn(CC2CC2)c(=O)n1N(C)c1ncc(C(F)(F)F)cc1Cl,inactive
5,COc1cccc(CNC(=O)c2nnn(CC(=O)Nc3cc(C)ccc3C)c2N)c1,inactive
6,O=C(NCc1cccnc1)c1cnc2ccccc2n1,inactive
7,CCc1noc(C)c1C(=O)Nc1nc(-c2ccccc2)cs1,inactive
8,O=C1Cc2ccccc2Sc2ccc(Cl)cc21,28.3 (active)
9,CC(C)(C)NC(=O)CN(C(=O)c1csnn1)c1ccccc1-c1ccccc1,inactive
10,COC(=O)CNC(c1ccccc1Cl)c1cc(Br)ccc1NC(=O)CCN1CCOCC1 (stereo unspecified),inactive
11,CCOC(=O)CNC(=O)/C(=C\c1ccc(F)cc1)NC(=O)c1ccccc1,inactive
12,CC(C)=CCc1c(O)c(CC=C(C)C)c2occ(-c3ccc(O)cc3)c(=O)c2c1O,29.8 (active)
13,Cc1cc(=O)oc2c3c(cc(OCC(=O)N[C@H](C(=O)O)c4ccccc4)c12)OC(C)(C)CC3,inactive
14,CCN(CC)S(=O)(=O)c1ccc(N2CCCC2)c(NS(=O)(=O)c2cccs2)c1,inactive
15,Cc1ccc2c(c1)C1CN(C)CCC1N2S(=O)(=O)c1ccc(Oc2ccc([N+](=O)[O-])cc2)cc1 (stereo unspecified),inactive
